Most compounds without a hit are left out; they make up all but 4.6% or so of the library.
OX1R antag-1: OX1R (HCRTR1) antagonists, primary screen, fluorescence, CHO/OX1R cells, Fluo-8 calcium, orexin A; Orexin/Hypocretin receptor type 1 (Homo sapiens), O43613; Fluo-8 calcium fluorescence; inhibition, % at 5 µM; 0.43% of 330,000 active; AID 434989, 2010;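 active means inhibition above its plate's threshold, mean inhibition of all tested compounds on the plate plus 3 SD, cut at about 37% in these data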;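 further: 0% = orexin A challenge wells and 100% = SB-334867-A antagonist wells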
Target sequence (O43613 whole entry, looked up): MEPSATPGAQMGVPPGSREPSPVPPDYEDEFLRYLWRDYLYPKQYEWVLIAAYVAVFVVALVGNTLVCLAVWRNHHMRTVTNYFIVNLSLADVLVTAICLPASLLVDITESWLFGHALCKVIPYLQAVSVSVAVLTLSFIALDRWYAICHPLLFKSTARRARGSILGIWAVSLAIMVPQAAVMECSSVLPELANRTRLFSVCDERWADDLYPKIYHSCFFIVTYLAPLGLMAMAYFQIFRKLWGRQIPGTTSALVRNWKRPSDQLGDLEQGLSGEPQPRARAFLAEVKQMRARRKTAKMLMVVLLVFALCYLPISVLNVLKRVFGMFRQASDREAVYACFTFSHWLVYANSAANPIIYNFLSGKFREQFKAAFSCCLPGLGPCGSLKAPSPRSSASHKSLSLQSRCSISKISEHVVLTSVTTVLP
TAAR1 antagonist: human TAAR1 antagonists, primary screen, Fluo-8 calcium fluorescence, CHO RD-HGA16 cells; inhibition, % at 3 µM; AID 624466, 2012; Trace amine-associated receptor 1 (Homo sapiens), Q96RJ0; 1.5% of 360,000 active; antagonist;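 active means inhibition above a per-plate cutoff, the mean inhibition of test compounds on that plate plus 3 SD, cut at about 49% in these data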;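 further: 0% = DMSO plus EC80 beta-PEA response and 100% = DMSO alone without agonist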
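Test system: hTAAR1-expressing CHO RD-HGA16 cells, Gα16-coupled; Probe or stimulus: EC80 β-phenethylamine stimulus; Compound dosing: single nominal final test compound concentration of 3 µM; Timing: 140 s kinetic read after compound, 140 s after agonist; Signal: Fluo-8 calcium-sensitive fluorescence; Measure: % inhibition of agonist calcium response; Controls: DMSO and EC80 PEA controls.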
GPR7 antag: GPR7 receptor antagonists, primary screen, cell-based, fluorescence, single concentration. Neuropeptides B/W receptor type 1 (Homo sapiens), P48145. GPR7-expressing cells, fluorescence antagonist assay. inhibition, % at 4.4 µM. 1.1% of 290,000 active. AID 1861, 2009; in the data active means inhibition above about 16%, passing the limit was not always enough;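 further: cells stimulated with the agonist NPW; 0% = agonist with vehicle and 100% = vehicle without agonist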
TAAR1 agonist: human TAAR1 agonists, primary screen, Fluo-8 calcium fluorescence, CHO RD-HGA16 cells; vehicle wells 0%, saturating PEA agonist 100%; 0.99% of 360,000 active; activation, % at 3 µM; AID 624467, 2012; Trace amine-associated receptor 1 (Homo sapiens), Q96RJ0;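 active means activation above the mean activation of all test compounds in the run plus 3 SD, cut at about 38% in these data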
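Test system: RD-HGA16 (CHO) cells co-expressing Gα16 and hTAAR1 / Benchmarks: DMSO vehicle as 0%, PEA at EC100 as 100% / Repeats: no replicates (n 1) / Measure: % activation from peak over basal fluorescence ratio, DMSO-to-PEA scaled / Timing: 17-24 h plating, Fluo-8 75 min 37 °C, 30 min RT / Technique: kinetic Fluo-8 calcium fluorescence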
CHO parental Ca: ATP-evoked calcium signal inhibitors, parental CHO, primary screen, counter-screen for OX1R antagonist project, cell-based, fluorescence, Fluo-8 calcium dye; parental CHO-K1, ATP-induced calcium, Fluo-8 fluorescence; AID 463079, 2010; inhibition, % at 5.6 µM; 0.63% of 330,000 active;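 active means inhibition above that plate's mean sample inhibition plus 3 SD, cut at about 26% in these data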;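 further: 0% = ATP-challenged DMSO wells and 100% = DMSO wells without ATP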
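Test system: untransfected parental CHO cell line. Compound: one dose, 5.6 µM nominal. Detection: intracellular calcium via Fluo-8 no-wash fluorescent dye. Measure: % inhibition. Benchmarks: ATP-challenged DMSO wells low, unchallenged DMSO wells high.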
OX1R antag-2: antagonists of human orexin 1 receptor (OX1R); 1.8% of 330,000 active; inhibition, % at 6.6 µM; AID 485270, 2010; OX1R-expressing cells, FRET antagonist read-out; in the data active means inhibition mostly above about 38%, no sharp cut-off; inactive means mostly below about 40%;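 further: 0% = agonist challenge alone and 100% = reference antagonist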
nonsel antag count: nonselective antagonists in TAAR1 counter-screen cells, counter-screen for hTAAR1 antagonist project, cell-based, fluorescence, calcium. shares compounds with TAAR1 antagonist. counterscreen cell line, antagonist mode. inhibition, % at 3 µM. 77% of 2,400 active. AID 651780, 2012; in the data active means inhibition above about 22%;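 further: CHO-Ga16 host cells stimulated with ATP at an EC80 level; 0% = agonist EC80 plus vehicle and 100% = vehicle without agonist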
TAAR1 ant conf: human TAAR1 antagonists, retest of hits, confirmation, cell-based, fluorescence. shares compounds with TAAR1 antagonist. TAAR1-expressing cells, fluorescence antagonist read-out. inhibition, % at 3 µM. 40% of 2,400 active. AID 651785, 2012; in the data active means inhibition above about 49%;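 further: CHO-Ga16 host cells challenged with agonist PEA near its EC80; 0% = agonist at EC80 plus vehicle and 100% = vehicle with no agonist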
Ga16 ag counter: calcium activation in Ga16-expressing cells, counter-screen for TAAR1 antagonist project, cell-based, fluorescence; shares compounds with TAAR1 antagonist; agonist counterscreen; activation, % at 3 µM; 18% of 2,400 active; in the data active means activation above about 12%;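 further: 0% = vehicle wells and 100% = saturating stimulus response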
TAAR1 ag counter: TAAR1 activation by candidate antagonists – cell-based, fluorescence, counter-screen for TAAR1 antagonist project | shares compounds with TAAR1 antagonist | hTAAR1 cell line, agonist mode | activation, % at 3 µM | 2% of 2,400 active | AID 651955, 2012; in the data active means activation above about 37%;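 further: CHO cells stably expressing TAAR1 with calcium dye readout; 0% = DMSO vehicle and 100% = full agonist response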
* marks the source's active call; other numbers are inactive results; nt = no result shown.

SMILES	OX1R antag-1	TAAR1 antagonist	GPR7 antag	TAAR1 agonist	CHO parental Ca	OX1R antag-2	nonsel antag count	TAAR1 ant conf	Ga16 ag counter	TAAR1 ag counter
C/C=C(/C)C(=O)O[C@@H]1[C@H](OC(=O)C=C(C)C)c2c(ccc3ccc(=O)oc23)OC1(C)C	-24	-4	-9	9	-6	18	nt	nt	nt	nt
CC(C)(C)OC(=O)CNC(=O)c1[nH]cnc1C(=O)NCCCCCNC(=O)OC(C)(C)C	-11	68*	-10	29	3	26	41*	60*	16*	16
COc1ccc(CNC(=O)CN(Cc2ccc(C)cc2)S(=O)(=O)c2ccc(Cl)cc2)cc1	-10	59*	-18	13	-4	12	38*	36	6	6
CCOc1ccc(C(=O)COC(=O)c2cc(=O)[nH]c3ccccc23)cc1	-27	-13	nt	2	-14	17	nt	nt	nt	nt
COc1ccc(OC)c(NC(=O)C2(C)CCN2Cc2cccc(OC)c2F)c1 (stereo not given)	nt	51*	nt	-1	nt	nt	15	30	1	-1
CCCOC(=O)c1ccc(NC(=O)c2cc(=O)[nH]c3ccccc23)cc1	-12	7	-15	0	1	4	nt	nt	nt	nt
COc1cc(NC(=O)CCc2nnc3ccc(N4CCC5(CC4)OCCO5)nn23)cc(OC)c1	-9	-6	-8	1	-11	13	nt	nt	nt	nt
COc1ccc(CNC(=O)COC(=O)/C=C/c2cccs2)cc1	-27	-20	4	3	-14	8	nt	nt	nt	nt
Cc1noc(C(=O)N2CCN(Cc3ccc4c(c3)OCO4)CC2)c1Cl	-23	4	0	0	0	16	nt	nt	nt	nt
COc1ccc(-c2nc3ccc([N+](=O)[O-])cc3[nH]2)cc1	-9	-22	11	15	0	19	nt	nt	nt	nt
Cc1ccccc1-c1cc(C(=O)NCc2ccc(OC(F)(F)F)cc2)n(CC2CC(c3cccnc3)=NO2)n1 (stereo not given)	8	70*	nt	16	-4	5	36*	53*	7	11
C[C@H]1CN([C@@H](C)CO)C(=O)Cc2cc(NS(=O)(=O)c3cccs3)ccc2O[C@H]1CN(C)S(=O)(=O)c1cn(C)cn1	-13	-13	nt	10	-4	5	nt	nt	nt	nt
O=C(CSc1nc(-c2ccccc2)cs1)NC(=O)NCc1ccco1	-13	54*	-15	7	-9	15	30*	42	5	2
O=C(Nc1cccc(-c2nc3ccccc3o2)c1)c1cccnc1	-17	67*	1	10	-17	65*	23*	35	10	7
Cc1nn(Cc2ccccc2)c(Cl)c1C(=O)NC(C)(C)C	-6	15	-8	0	-5	0	nt	nt	nt	nt
Cc1cccnc1Nc1nc(-c2ccc(O)c(O)c2)cs1	12	0	2	-1	4	13	nt	nt	nt	nt
Cc1noc(C)c1CSCC(=O)NCCN1C(=O)S/C(=C\c2ccccc2F)C1=O	-30	56*	nt	13	-12	22	35*	54*	13*	12
CCN(C(=O)c1cnc(N2CCN(c3ncccn3)CC2)c2ccccc12)c1cccc(Cl)c1	-40	50*	-3	13	-12	16	27*	31	4	6

Screening results: PubChem, The Scripps Research Institute Molecular Screening Center
